Data reported in PMC8480316 (Chemical Science, 2021).
Where a SMILES comes first, the peptide text is derived from it. Bridges are numbered along the chain shown (N, C = ends). The star is where a group is joined. βGlc = OC[C@H]1O[C@@H](*)[C@H](O)[C@@H](O)[C@@H]1O

Experiments:
[1] = molecular target: toll-like receptor 4 (TLR4) (Homo sapiens, UniProt O00206); type: binding; conditions: ELISA, result in words
In short: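 Antagonism of LPS–TLR4 binding measured by ELISA, read as optical density at 450 nm. Each sample was run as four parallel experiments, with OD reported as mean ± standard deviation. IC50 values were derived from dose–response curves.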

[2] = thermal stability assay; type: physicochemical; conditions: heating experiments, 95 °C for 3 h
[3] = system: carboxypeptidase Y; test: carboxypeptidase Y-treatment experiments; type: in vitro ADME; conditions: 28 °C for 12 h, pH 6.0

Chain of toll-like receptor 4 (TLR4) (O00206 24-839): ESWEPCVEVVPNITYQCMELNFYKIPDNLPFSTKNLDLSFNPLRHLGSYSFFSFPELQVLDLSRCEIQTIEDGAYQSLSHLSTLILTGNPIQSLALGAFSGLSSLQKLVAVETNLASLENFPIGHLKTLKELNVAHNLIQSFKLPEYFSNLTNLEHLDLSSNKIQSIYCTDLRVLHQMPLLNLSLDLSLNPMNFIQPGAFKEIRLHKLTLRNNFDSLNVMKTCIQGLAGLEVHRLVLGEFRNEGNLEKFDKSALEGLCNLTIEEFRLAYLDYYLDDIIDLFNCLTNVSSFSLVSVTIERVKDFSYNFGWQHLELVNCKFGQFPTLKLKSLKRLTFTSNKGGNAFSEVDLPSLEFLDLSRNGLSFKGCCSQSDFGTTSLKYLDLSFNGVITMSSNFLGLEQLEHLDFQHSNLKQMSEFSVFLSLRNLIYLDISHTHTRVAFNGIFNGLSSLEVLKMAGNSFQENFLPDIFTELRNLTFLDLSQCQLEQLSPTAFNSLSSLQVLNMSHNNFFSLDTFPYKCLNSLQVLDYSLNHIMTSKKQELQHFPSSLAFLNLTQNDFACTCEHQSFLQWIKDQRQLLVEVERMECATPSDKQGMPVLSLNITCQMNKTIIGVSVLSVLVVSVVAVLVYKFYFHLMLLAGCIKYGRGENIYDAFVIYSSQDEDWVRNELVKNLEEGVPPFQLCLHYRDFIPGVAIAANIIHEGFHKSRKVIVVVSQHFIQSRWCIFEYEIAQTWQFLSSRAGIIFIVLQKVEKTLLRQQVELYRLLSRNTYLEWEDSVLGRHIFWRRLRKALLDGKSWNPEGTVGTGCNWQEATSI
Chain of toll-like receptor 4 (TLR4) (Q9Y6Y9 17-160 partner limits assumed): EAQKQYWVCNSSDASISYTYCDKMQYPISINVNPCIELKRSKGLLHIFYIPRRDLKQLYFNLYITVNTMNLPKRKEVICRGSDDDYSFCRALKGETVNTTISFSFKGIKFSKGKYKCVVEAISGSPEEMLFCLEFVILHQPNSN

thermal stability [2] | proteolytic stability [3] | Compound | antagonistic (inhibitory) activity against the binding of LPS to TLR4 [1]
– | – | stlassin I4C [compound 21] | comparable inhibitory activities to stlassin (1)
– | – | CC[C@H](C)[C@@H]1NC(=O)[C@H](C(C)C)NC(=O)[C@H](C(C)C)NC(=O)[C@H](CC(C)C)NC(=O)C[C@@H](C(=O)N[C@@H](Cc2c[nH]c3ccccc23)C(=O)N[C@@H](CC(N)=O)C(=O)N[C@@H](C)C(=O)N2CCC[C@H]2C(=O)NCC(=O)N[C@@H](Cc2c[nH]c3ccccc23)C(=O)N[C@@H](Cc2ccc(O[C@@H]3O[C@H](CO)[C@@H](O)[C@H](O)[C@H]3O)cc2)C(=O)O)NC(=O)[C@H](C)NC(=O)[C@H](CCC(N)=O)NC(=O)[C@H](C(C)C)NC1=O [compound 20, stlassin F15Y-I] (LVVIVQADWNAPGWY(βGlc)-OH; lactam N-8) | comparable inhibitory activities to stlassin (1)
similarly high stability to that of 1 | similarly high stability to that of 1 | stlassin V2C/A11C [compound 18] | –
